Test results reported in publication PMC10762718 (RSC Advances, 2024).

How the values were obtained:
Type in all cases: cell-based
[1] = test system: normal mammary epithelial MCF-10A cells; assay: MTT cell viability assay, normal MCF-10A cells; settings: tested at 25, 50 and 100 μM
In short: (§1)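 Normal mammary epithelial MCF-10A cells were exposed to test compound at 25, 50 and 100 μM for 72 h. Cells were then given MTT after medium removal, 3 h at 37 °C in CO2. Formazan was dissolved in DMSO and absorbance read at 595 nm. Viability is expressed as percent of untreated control cells.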

[2] = MTT cell viability assay, normal MCF-10A cells; settings: human, MCF-10A normal mammary epithelial cells
In short: as §1

[3] = test system: MDA-MB-231 (human breast cancer) cells; assay: MTT cell viability assay, MDA-MB-231
In short: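 MDA-MB-231 cells were grown as a monolayer in DMEM with 10% heat-inactivated FBS and 1% penicillin-streptomycin at 37 °C in humidified CO2, subcultured every third day with trypsin-EDTA, and used before passage 8. Cells were exposed 72 h to 10, 25 and 50 μM. Medium was removed, MTT added for 3 h at 37 °C, formazan dissolved in DMSO and read at 595 nm. Viability is relative to untreated control, triplicates, ±SD. IC50 comes from the viability-versus-concentration plot.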

[4] = test system: MCF-7 breast cancer cells; assay: MTT cell viability assay, MCF-7; settings: Homo sapiens
In short: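 After medium removal, MTT was added for 3 h at 37 °C in CO2, formazan dissolved in DMSO and absorbance read at 595 nm. Viability is relative to untreated cells, triplicates, n = 3, ±SD. IC50 comes from plotting percent viability against concentration.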

MDA-MB-453 cells = assay: MTT cell viability assay, MDA-MB-453
In short: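 MDA-MB-453 (HER2-positive) cells were exposed to test compound at 1, 10 and 25 μM for 72 h. After medium removal, MTT was added for 3 h at 37 °C in CO2. Formazan was dissolved in DMSO and absorbance read at 595 nm. Percent viable cells are relative to untreated control cells.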

[5] = MDA-MB-231, 72 h, read-out: Cell viability (%) ±SD
[6] = MCF7, read-out: Cell viability (%) ±SD
[7] = Homo sapiens, MDA-MB-453, read-out: Cell viability (%) ±SD

Q: Which “growth inhibitory activity against normal breast epithelial cell (MCF-10A)” value [1] does the source give for `COc1ccc(-c2cc(=O)n3c(ccn3Cc3cn([C@H]4O[C@H](COC(C)=O)[C@@H](OC(C)=O)[C@H](OC(C)=O)[C@@H]4OC(C)=O)nn3)n2)cc1` [Compound 41, (2R,3R,4S,5S,6S)-2-(Acetoxymethyl)-6-(4-((5-(4-methoxyphenyl)-7-oxopyrazolo[1,5-a]pyrimidin-1(7H)-yl)methyl)-1H-1,2,3-triazol-1-yl)tetrahydro-2H-pyran-3,4,5-triyl triacetate] here?
A: The value was “none of these compounds did have any growth inhibitory activity”.

Q: What about the viability at 72 h, 25 µM [2] of the same compound?
A: Its viability at 72 h, 25 µM is 89.8 ± 2.8%.

Q: And the viability at 72 h, 50 µM [2]?
A: The viability at 72 h, 50 µM was 84.2 ± 5.8%.

Q: And the viability at 72 h, 100 µM [2]?
A: Its viability at 72 h, 100 µM is 83 ± 1.5%.

Q: What about the inhibition at 25 µM ([3]; MDA-MB-231) of the same compound?
A: Its inhibition at 25 µM is ~50%.

Q: What about the viability at 10 µM [3, 5] of the same compound?
A: The viability at 10 µM was 66.7 ± 8.21%.

Q: And the viability at 25 µM [3, 5]?
A: The viability at 25 µM was 54.3 ± 6.12%.

Q: And the viability at 50 µM [3, 5]?
A: The viability at 50 µM was 44.2 ± 4.11%.

Q: What about the inhibition at 25 µM ([4]; MCF7) of the same compound?
A: The inhibition at 25 µM was ~50%.

Q: And the IC50 ([4]; MCF7, 72 h, read-out: IC50 against MCF-7 breast cancer cells line)?
A: The IC50 was 21.8 µM.

Q: And the viability at 1 µM [4, 6]?
A: The viability at 1 µM was 72.8 ± 4.2%.

Q: What about the viability at 10 µM [4, 6] of the same compound?
A: Its viability at 10 µM is 58.2 ± 3.8%.

Q: What about the viability at 25 µM [4, 6] of the same compound?
A: Its viability at 25 µM is 48.1 ± 3.5%.

Q: What about the viability at 1 µM (MDA-MB-453 cells; [7]) of the same compound?
A: The viability at 1 µM was 96.4 ± 4.8%.

Q: And the viability at 10 µM (MDA-MB-453 cells; [7])?
A: The viability at 10 µM was 77.4 ± 5.4%.

Q: And the viability at 25 µM (MDA-MB-453 cells; [7])?
A: The viability at 25 µM was 95.1 ± 35.7%.

Q: What about the “IC50 against MDA-MB-453 cells” value (MDA-MB-453 cells; tested at 1, 10 and 25 μM) of the same compound?
A: Its value is “did not reach up to IC50 value”.
